Drawing on ChEMBL document CHEMBL1155291, “Structure-activity relationship of dopaminergic halogenated 1-benzyl-tetrahydroisoquinoline derivatives” (Eur J Med Chem, 2009), this text covers Ratio Ki, Ki and pKi for eight molecules.

For one assay, the species on record is Rattus norvegicus. As to the kind of experiment: Selectivity ratio of Ki of Wistar rat dopamine D1-like receptor to Ki for Wistar rat dopamine D2-like receptor.
A short description of assay [1]: Displacement of [3H]SCH23390 from dopamine D1-like receptor in Wistar rat striatal membrane after 1 hr by scintillation counting. Format: cell membranes, Striatum. In outline: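 Striatal membranes from female Wistar rats, 100 µg/mL, in Tris-ions buffer pH 7.4 (120 mM NaCl, 2 mM CaCl2, 5 mM KCl, 1 mM MgCl2, 0.1% ascorbic acid). Incubated 1 h at 23 °C with 0.25 nM [3H]-SCH23390 and competitor 10^-10 to 10^-4 M. Non-specific binding with 30 µM SK&F38393. Filtration, then scintillation counting. Ki from KD 0.36 nM. Mean ± SEM of 3–6 experiments.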

Assay [2] is described as follows: Displacement of [3H]raclopride from dopamine D2-like receptor in Wistar rat striatal membrane after 1 hr by scintillation counting. In kind it is cell membranes, Striatum. Summed up:
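Striatal membranes from female Wistar rats, 200 µg/mL, in Tris-ions buffer pH 7.4 (120 mM NaCl, 2 mM CaCl2, 5 mM KCl, 1 mM MgCl2, 0.1% ascorbic acid). Incubated 1 h at 23 °C with 0.5 nM [3H]-raclopride and competitor 10^-10 to 10^-4 M. Non-specific binding with 50 µM apomorphine. Filtration, then scintillation counting. Ki from KD 1.25 nM. Mean ± SEM of 3–6 experiments.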

Molecules are shown by their SMILES.

Consider `CN1CCc2cc(Cl)c(O)cc2C1Cc1ccc(Cl)cc1Cl` (stereo not given), for which, in the assay filed under Rattus norvegicus, the Ratio Ki came to 0.9. In assay [1], the inhibition constant (Ki) worked out at 241 nM and the negative logarithm of the Ki (pKi) was 6.71. Besides, in assay [2], the inhibition constant (Ki) amounted to 269 nM and the pKi is given as 6.64.

On to `COc1cc2c(cc1Cl)CCNC2Cc1ccccc1Br` (stereo not given), for which the Ratio Ki in the assay listed under Rattus norvegicus worked out at 6.2. In assay [1], this molecule registered a Ki of 1530 nM and a pKi of 5.83. Further, in assay [2], the Ki came out at 245 nM and the pKi is listed as 6.63.

For the molecule `CN1CCc2cc(Cl)c(O)cc2C1Cc1ccccc1Br` (stereo not given), the Ratio Ki in the assay listed under Rattus norvegicus is 3.6. Also, in assay [1], the Ki is 65 nM and the pKi amounted to 7.21. Also, in assay [2], the affinity corresponds to a Ki of 18 nM and the pKi is 7.76.

As to `COc1cc2c(cc1Cl)CCN(C)C2Cc1ccc(Cl)cc1Cl` (stereo not given), the Ratio Ki in the assay listed under Rattus norvegicus was 2.5. In assay [1], this molecule had a Ki of 15100 nM and a negative logarithm of the Ki (pKi) of 4.84. Moreover, in assay [2], the Ki stood at 6130 nM and the negative-log Ki (pKi) stood at 5.23.

With `COc1cc2c(cc1Cl)CCNC2Cc1ccc(Cl)cc1Cl` (stereo not given), the Ratio Ki in the assay filed under Rattus norvegicus is 3.4. Moreover, in assay [1], the inhibition constant (Ki) stood at 11300 nM and the pKi worked out at 5.01. For the same molecule, in assay [2], the Ki was 3300 nM and the pKi was determined as 5.51.

For the molecule `Oc1cc2c(cc1Cl)CCNC2Cc1ccccc1Br` (stereo not given), in the assay listed under Rattus norvegicus, the Ratio Ki stood at 2.4. In assay [1], this molecule registered a Ki of 110 nM and a pKi of 7.06. In assay [2], the Ki was 46 nM and the pKi is 7.39.

On to `COc1cc2c(cc1Cl)CCN(C)C2Cc1ccccc1Br` (stereo not given), for which the Ratio Ki in the assay filed under Rattus norvegicus turned out to be 1. Besides, in assay [1], the Ki came to 1320 nM and the pKi is 5.89. In addition, in assay [2], the Ki was determined as 1340 nM and the pKi is given as 5.9.

In the case of `Oc1cc2c(cc1Cl)CCNC2Cc1ccc(Cl)cc1Cl` (stereo not given), the Ratio Ki in the assay filed under Rattus norvegicus worked out at 1.7. In assay [1], this molecule gave a Ki of 183 nM and a pKi of 6.74. Further, in assay [2], the affinity corresponds to a Ki of 107 nM and the negative-log Ki (pKi) is recorded as 7.
